ChEMBL document CHEMBL4673269, “Discovery of S64315, a Potent and Selective Mcl-1 Inhibitor” (J Med Chem, 2020)
The source made the active and inactive calls. The calls are words filed in the database; no cut-off is given here.

Experiments:
Cytochrome P450 2C8 = Cytochrome P450 2C8 (Homo sapiens, UniProt P10632); test: Drug metabolism assessed as CYP2C8 (unknown origin) mediated metabolism; format: ADME
AMO1 = test: Antitumor activity against human AMO1 xenografted in CB-17 SCID mouse assessed as tumor growth inhibition administered intravenously for 5 consecutive days measured post-last dose; format: functional; conditions: time 5.0 day
Method in brief: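 Female CB-17 SCID mice, 6−7 weeks old. 5 × 10⁶ AMO-1 cells in growth medium/Matrigel 50:50 injected subcutaneously in the right flank. Randomised at about 200 mm³, n = 8 to 10 per group. Dosed iv in 20% HPbCD–25 mM HCl, daily for 5 days or weekly for 4 weeks. Calipers 2−3 times weekly; volume = length × width²/2. TGI computed from median change in volume versus control; delay judged at median volume 500 mm³.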

SU-DHL-1 = test: Antiproliferative activity against human SU-DHL1 assessed as reduction in cell viability incubated for 3 days by Cell Titer Blue assay; format: functional, cell-based; conditions: time 3.0 day
MV4-11 = test: Antiproliferative activity against human MV411 assessed as reduction in cell viability incubated for 3 days by Cell Titer Blue assay; format: functional, cell-based; conditions: time 3.0 day
MOLM-13 = test: Antiproliferative activity against human MOLM13 assessed as reduction in cell viability incubated for 3 days by Cell Titer Blue assay; format: functional, cell-based; conditions: time 3.0 day
NOMO-1 = test: Antiproliferative activity against human NOMO1 assessed as reduction in cell viability incubated for 3 days by Cell Titer Blue assay; format: functional, cell-based; conditions: time 3.0 day
PL21 = test: Antiproliferative activity against human PL21 assessed as reduction in cell viability incubated for 3 days by Cell Titer Blue assay; format: functional; conditions: time 3.0 day
THP-1 = test: Induction of apoptosis in human THP1 cells incubated for 2 hrs by annexin-V-FITC and propidium iodide staining based by flow cytometry; format: functional, cell-based
Method in brief: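 THP-1 cells, wild type or CRISPR BAX/BAK knockout (verified by Western blot), were treated for 2 h. They were washed in binding buffer (10 mM Hepes, 140 mM NaCl, 2.5 mM CaCl₂) and stained with annexin V-FITC and PI for 15 min at 20 °C in the dark. 10⁴ cells per sample were read by flow cytometry. Apoptotic plus necrotic cells were normalised to total cells. Two biological replicates; DMSO control.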

NCI-H929 = test: Induction of apoptosis in human H929 cells assessed as induction of PARP cleavage incubated for 6 hrs by immunodetection analysis; format: functional, cell-based; conditions: dose 1-3000 nM
Method in brief: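 H929 cells in RPMI 1640 with 10% FBS were seeded at 2 × 10⁶ cells per 35 mm dish. After 24 h they were exposed to compound for 6 h, then lysed (Hepes pH 7.4, KCl, MgCl₂, EDTA, 1% NP40). 5 μg lysate was assayed for cleaved PARP with the MSD apoptosis panel, read as RLU. Two independent biological experiments.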

[1] = target: Induced myeloid leukemia cell differentiation protein Mcl-1 (Homo sapiens) (UniProt Q07820); test: Stabilization of Mcl-1 in human HCT116 cells assessed as increase in Mcl-1 protein levels incubated for 16 hrs by western blot analysis; format: cell-based; conditions: HCT-116, dose 0.3-10000 nM
Method in brief: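 HCT116 cells were seeded at 0.25×10⁶ per 35 mm dish in RPMI 1640 with 10% decomplemented FBS, 2 mM L-glutamine and 10 mM Hepes pH 7.4, at 37 °C and 5% CO₂. After 48 h they were dosed for 16 h and lysed in Hepes/KCl/MgCl₂/EDTA/1% NP40 buffer with inhibitors. Lysate (20 μg) was immunoblotted for Mcl-1, with actin as loading control.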

[2] = target: Bcl-2-like protein 1 (Homo sapiens) (UniProt Q07817); test: Displacement of Bax BH3 domain from FLAG-tagged Bcl-xl (unknown origin) expressed in human Hela cells at 30 to 300 nM incubated for 2 hrs by immunoprecipitation assay; format: cell-based; conditions: dose 30-300 nM
Method in brief: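 HeLa cells in DMEM with 10% FCS were transiently transfected with Flag-tagged Mcl-1, Bcl-xL or Bcl-2 vectors. 24 h later they were treated for 2 h and lysed (Hepes pH 7.5, 150 mM KCl, MgCl₂, EDTA, 0.4% Triton X100). Cleared lysates were immunoprecipitated with anti-Flag M2 beads. Inputs and IPs were immunoblotted for endogenous Bax, Bak and Flag.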

[3] = Terminal half-life in mouse at 12.5 mg/kg, iv formulated with 20 % HPBCD in water/ […]; format: ADME, organism-based; conditions: in vivo, read-out: beta t1/2 (converted)

Induced myeloid leukemia cell differentiation protein Mcl-1 (Homo sapiens), sequence (Q07820 whole entry): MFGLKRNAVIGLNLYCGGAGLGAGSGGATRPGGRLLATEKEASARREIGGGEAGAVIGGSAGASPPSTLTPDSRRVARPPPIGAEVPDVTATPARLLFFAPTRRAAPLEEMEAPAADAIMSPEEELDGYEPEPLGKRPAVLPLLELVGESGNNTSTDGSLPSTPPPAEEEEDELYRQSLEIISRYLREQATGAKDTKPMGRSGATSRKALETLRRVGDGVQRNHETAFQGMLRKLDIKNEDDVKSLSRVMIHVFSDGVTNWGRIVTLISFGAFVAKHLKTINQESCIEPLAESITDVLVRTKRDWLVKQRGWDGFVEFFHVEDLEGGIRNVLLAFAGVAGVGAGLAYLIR
Bcl-2-like protein 1 (Homo sapiens), sequence (Q07817 whole entry, the tested form may be a part): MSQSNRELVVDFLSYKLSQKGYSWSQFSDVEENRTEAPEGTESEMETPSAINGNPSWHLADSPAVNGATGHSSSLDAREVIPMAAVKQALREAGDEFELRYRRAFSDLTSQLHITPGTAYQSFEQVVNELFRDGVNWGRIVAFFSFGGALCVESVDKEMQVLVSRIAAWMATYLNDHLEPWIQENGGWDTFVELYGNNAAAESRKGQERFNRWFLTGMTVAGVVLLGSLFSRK
Cytochrome P450 2C8, sequence (P10632 whole entry): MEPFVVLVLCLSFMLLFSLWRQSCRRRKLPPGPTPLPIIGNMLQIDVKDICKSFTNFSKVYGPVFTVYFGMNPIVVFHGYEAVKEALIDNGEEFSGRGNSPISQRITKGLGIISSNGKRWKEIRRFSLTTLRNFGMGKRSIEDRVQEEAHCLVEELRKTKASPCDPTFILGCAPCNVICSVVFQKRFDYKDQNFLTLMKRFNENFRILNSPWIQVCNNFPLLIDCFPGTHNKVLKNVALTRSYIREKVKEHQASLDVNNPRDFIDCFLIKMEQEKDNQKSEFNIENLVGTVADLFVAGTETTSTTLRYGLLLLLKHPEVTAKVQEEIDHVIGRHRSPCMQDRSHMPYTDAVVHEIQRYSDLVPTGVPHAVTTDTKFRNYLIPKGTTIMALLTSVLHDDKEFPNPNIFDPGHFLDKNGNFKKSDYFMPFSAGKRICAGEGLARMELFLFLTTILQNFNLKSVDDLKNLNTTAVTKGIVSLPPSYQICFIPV

With `COc1ccccc1-c1nccc(COc2ccccc2C[C@@H](Oc2ncnc3sc(-c4ccc(F)cc4)c(-c4ccc(OCCN5CCN(C)CC5)c(Cl)c4C)c23)C(=O)O)n1` the Drug metabolism (Cytochrome P450 2C8) was “Metabolite_Detected”, the Activity (AMO1) was “Dose-dependent effect” and the Activity (SU-DHL-1) was “Active”. For the same compound, the Activity (MV4-11) was “Active”, the Activity (MOLM-13) was “Active” and the Activity (NOMO-1) was “Active”. The Activity (PL21) was “Active”, the Activity (THP-1) was “Dose-dependent effect” and the Activity (NCI-H929) was “Dose-dependent effect”. The Activity [1] was “Dose-dependent effect”, the Activity [2] was “inactive” and the half-life [3] was 5 h.
